Assay results: publication PMC7141409 (Journal of biomolecular NMR, 2019)

Key:
[1] = test system: ^15N-OsIAA11^72−125 (W104-P105 peptide bond); experiment: Nzz-exchange: catalyzed cis-trans exchange of W104-P105; format: biochemical, rice
Outline: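 15N-labeled OsIAA11 72–125 substrate (800μM) with 16μM enzyme (LRT2 mutant or homolog) in NMR buffer (50mM KCl, 20mM KPO4, 3mM TCEP, 5mM NaN3, 0.1% protease inhibitor cocktail, pH=6.67). Protein concentrations were set by A280 using theoretical extinction coefficients. Nzz-exchange spectra were processed to give the observed cis-trans exchange rate (kexobs) of the W104-P105 bond with uncertainties.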

[2] = Succinyl-Ala-Ala-Pro-Phe-NH-Mec; cited from earlier work
[3] = test system: rice; settings: rice strain with OsIAA11 P106L; cited from earlier work
[4] = test system: E3 ubiquitin ligase SCF^TIR1; settings: rice strain with OsIAA11 P106L; cited from earlier work

Row | Molecule | Nzz exchange crosspeaks / activity ([1]; 16μM enzyme, 800μM OsIAA11^72–125) | Nzz-measured kexobs ([1]; 1H-15N Nzz exchange, 16μM enzyme, 800μM OsIAA11^72–125, NMR buffer pH=6.67) [s⁻¹] | Activity relative to WT LRT2 on OsIAA11 ([1]; Nzz, % of WT LRT2 activity) [%] | kcat/Km relative to hCypA [2] | Lateral root development [3] | Proteasomal degradation [4]
1 | PPIB: petidyl-prolyl isomerase B from E. coli (Uniprot entry P23869) (protein, UniProt P23869 1-164, looked up) Peptidyl-prolyl cis-trans …: MVTFHTNHGDIVIKTFDDKAPETVKNFLDYCREGFYNNTIFHRVINGFMIQGGGFEPGMKQKATKEPIKNEANNGLKNTRGTLAMARTQAPHSATAQFFINVVDNDFLNFSGESLQGWGYCVFAEVVDGMDVVDKIKGVATGRSGMHQDVPKEDVIIESVTVSE | clear exchange crosspeaks | 0.37 ± 0.04 | 60 | more than an order of magnitude higher kcat/Km than hCypA | – | –
2 | OsIAA11 P106L: OsIAA11 P106L mutation (directly adjacent to the W104-P105 peptide bond) (protein, UniProt Q75GK0 1-233, looked up, variant P106L) Auxin-responsive protein IAA11: MAGLGFDETELRLGLPGAGELAARSSGKRGFAETIDLKLKLQPAAPAAVSGEEGAQEDKEDADAAAAAADEKMSMKRSASQSSVVTAEPDPDKPRAPKAQVVGWPLVRSFRKNVLAEKCKAAALVKVSMDGAPYLRKIDVAMYKSYPELSMAFQNMFTSFTIGKCGSHQQLKESNKLRDDLEYVPTYEDKDGDWMLVGDVPWEMFVESCKRLRIMKGSEAIGLAPRAVEKCKS | – | – | – | – | no induction of lateral root development | evades proteasomal degradation
